From ChEMBL document CHEMBL4028876, “Discovery of a Novel Piperidine-Based Inhibitor of Cholesteryl Ester Transfer Protein (CETP) That Retains Activity in Hypertriglyceridemic Plasma” (J Med Chem, 2017)
Calls of active or inactive are those of the source. The calls are words filed in the database; no cut-off is given here.

Tests used:
[1] = tested on: Syrian golden hamster; assay: Reduction in LDL cholesterol level in Syrian hamster plasma at 0.3 and 10 mg/kg, po dosed once daily for 2 weeks and measured 24 hrs post last dose by HPLC size exclusion chromatography method relative to control; format: functional, organism-based; conditions: Mesocricetus auratus
How it was run: (§1)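 Chow-fed hamsters gavaged once daily in the morning for 2 weeks (0.3, 1, 3, 10 mg/kg; vehicle 10 mL/kg). Blood is drawn from the abdominal vein under isoflurane 24 h post last dose, after a 16 h fast. Lipoprotein cholesterol is measured by Superose 6 HPLC with online enzymatic detection at 580 nm, standardized to control plasma. Mean ± SEM, n=6, Dunnett test.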

[2] = target: T1, Cholesteryl ester transfer protein (Homo sapiens) (UniProt P11597); assay: Inhibition of CETP activity in human serum at upto 1200 mg/dl serum triglyceride concentration by LC-MS/MS method; conditions: in the assay text read “fluorescence method” for “LC-MS/MS method”
T1 sequence (whole entry): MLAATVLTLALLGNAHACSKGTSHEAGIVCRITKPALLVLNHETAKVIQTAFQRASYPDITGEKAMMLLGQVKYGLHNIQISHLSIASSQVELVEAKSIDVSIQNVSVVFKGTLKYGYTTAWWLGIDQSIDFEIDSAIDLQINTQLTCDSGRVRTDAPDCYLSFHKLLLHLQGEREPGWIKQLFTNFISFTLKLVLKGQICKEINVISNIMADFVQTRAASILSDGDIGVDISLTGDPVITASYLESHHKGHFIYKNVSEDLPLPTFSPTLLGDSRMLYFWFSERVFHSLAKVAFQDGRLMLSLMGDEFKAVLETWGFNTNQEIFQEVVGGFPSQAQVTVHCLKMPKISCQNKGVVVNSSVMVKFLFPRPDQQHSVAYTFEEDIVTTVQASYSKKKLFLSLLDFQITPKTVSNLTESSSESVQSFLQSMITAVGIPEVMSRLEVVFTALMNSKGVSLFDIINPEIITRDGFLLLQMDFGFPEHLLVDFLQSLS
How it was run: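 Three human serum pools of differing triglyceride level. IC50 values are the mean of two replicates per pool.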

[3] = tested on: Serum; assay: Drug uptake in triglyceride rich lipoprotein fraction of human serum from human donors with triglyceride levels ( 300-500 and >750 mg/dL) by LC-MS/MS method; format: ADME, cell-free
How it was run: (§2)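 Pooled unfasted human serum (mean TG 122, 347 or 958 mg/dL) spiked with inhibitor to 500 ng/mL, 37 °C, 1 h. NaBr density-gradient ultracentrifugation, 18.5 h at 15 °C. Acetonitrile precipitation, glyburide internal standard, LC-MS/MS in duplicate. Result given as % of total across pools.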

[4] = Selectivity for inhibition of CYP3A4 (unknown origin) to IC50 for inhibition of CETP in human plasma
[5] = Drug uptake in Syrian hamster adrenal tissue at 10 mg/kg, po dosed once daily for 14 days measured 24 hrs post last dose by LC-MS/MS method; format: ADME, organism-based, Mesocricetus auratus, Adrenal gland; conditions: in vivo
How it was run: (§3)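 Chow-fed hamsters dosed orally once daily for 14 days. Blood and ~100 mg adipose, adrenal and liver samples are taken 24 h after the final dose. Tissues are flash-frozen and stored at −80 °C. Total drug concentrations are measured by LC-MS/MS. Mean ± SEM, seven animals per group.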

[6] = tested on: Rattus norvegicus; assay: Toxicity in cannulated Sprague-Dawley rat assessed as increase in mean arterial pressure at 5 mg/kg, iv by blood pressure transducer based method; format: organism-based; conditions: in vivo
[7] = tested on: Serum; assay: Drug uptake in lipoprotein deficient serum fraction of human serum from human donors with normal triglyceride levels (<150 mg/dL) by LC-MS/MS method; format: ADME, cell-free; how it was run: as §2
[8] = tested on: Serum; assay: Drug uptake in HDL fraction of human serum from human donors with triglyceride levels ( 300-500 and >750 mg/dL) by LC-MS/MS method; format: ADME, cell-free; how it was run: as §2
[9] = tested on: Serum; assay: Drug uptake in LDL fraction of human serum from human donors with triglyceride levels ( 300-500 and >750 mg/dL) by LC-MS/MS method; format: ADME, cell-free; how it was run: as §2
[10] = target: Cytochrome P450 2C9 (Homo sapiens, UniProt P11712); assay: Inhibition of CYP2C9 (unknown origin); format: ADME
Cytochrome P450 2C9, sequence (P11712 whole entry): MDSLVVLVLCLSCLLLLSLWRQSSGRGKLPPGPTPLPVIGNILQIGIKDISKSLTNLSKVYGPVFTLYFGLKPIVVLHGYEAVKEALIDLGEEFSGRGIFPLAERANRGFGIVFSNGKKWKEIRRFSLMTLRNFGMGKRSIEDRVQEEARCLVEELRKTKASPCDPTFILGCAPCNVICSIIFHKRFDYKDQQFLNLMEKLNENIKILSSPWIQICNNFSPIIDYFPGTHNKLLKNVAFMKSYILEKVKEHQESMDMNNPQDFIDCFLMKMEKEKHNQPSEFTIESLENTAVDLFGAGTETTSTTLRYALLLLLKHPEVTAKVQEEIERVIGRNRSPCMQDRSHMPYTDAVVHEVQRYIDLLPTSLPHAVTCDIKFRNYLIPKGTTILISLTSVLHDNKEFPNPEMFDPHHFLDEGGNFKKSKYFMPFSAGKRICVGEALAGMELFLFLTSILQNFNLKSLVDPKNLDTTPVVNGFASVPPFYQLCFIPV

[11] = Oral bioavailability in Sprague-Dawley rat at 3 mg/kg by LC-ESI-MS/MS analysis; format: ADME, organism-based; conditions: in vivo
How it was run: (§4)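 Conscious 7-week-old male Sprague-Dawley rats on standard diet with free water. Dosing is 1 mg/kg iv bolus in N-methylpyrrolidin-2-one/PEG 200, or 3 mg/kg oral suspension in 0.5% aqueous methylcellulose. Blood is sampled at various time points after administration.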

[12] = target: T2, Cytochrome P450 3A4 (Homo sapiens, UniProt P08684); assay: Inhibition of CYP3A4 (unknown origin) in the presence of testosterone; format: ADME
T2 sequence (P08684 whole entry): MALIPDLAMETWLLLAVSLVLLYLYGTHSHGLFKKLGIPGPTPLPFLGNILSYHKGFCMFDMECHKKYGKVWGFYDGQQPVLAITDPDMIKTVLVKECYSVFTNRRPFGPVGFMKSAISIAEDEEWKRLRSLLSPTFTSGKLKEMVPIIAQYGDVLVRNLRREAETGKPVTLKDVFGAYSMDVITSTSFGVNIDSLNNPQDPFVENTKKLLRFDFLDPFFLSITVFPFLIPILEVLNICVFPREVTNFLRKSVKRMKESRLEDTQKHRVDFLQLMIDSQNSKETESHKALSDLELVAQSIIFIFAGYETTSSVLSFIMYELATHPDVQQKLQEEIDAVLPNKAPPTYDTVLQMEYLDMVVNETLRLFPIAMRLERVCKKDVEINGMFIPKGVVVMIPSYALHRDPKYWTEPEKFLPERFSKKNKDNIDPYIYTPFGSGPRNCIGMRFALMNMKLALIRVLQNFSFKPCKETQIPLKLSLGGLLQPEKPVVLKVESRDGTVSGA

[13] = tested on: Rattus norvegicus; assay: Toxicity in cannulated Sprague-Dawley rat assessed as increase in plasma aldosterone levels at 5 mg/kg, iv by radioimmunoassay; format: organism-based; conditions: in vivo
[14] = tested on: Syrian golden hamster; assay: Reduction in LDL cholesterol level in Syrian hamster plasma at 0.3 and 10 mg/kg, po dosed once daily for 2 weeks and measured 24 hrs post last dose by HPLC size exclusion chromatography method; format: functional, organism-based; conditions: Mesocricetus auratus; how it was run: as §1
[15] = tested on: NCI-H295R; assay: Toxicty in human NCI-H295R cells assessed as increase in aldosterone levels at 0.1 to 10000 nM after 24 hrs by scintillation proximity assay; format: toxicity, cell-based; conditions: 10 µM
[16] = tested on: Hamster; assay: Ex vivo inhibition of CETP activity in hamster hypertriglyceridemia model treated with 100 mg/kg, iv Triton WR-1339 dosed 5 hrs post compound dose measured every 15 mins for 120 mins by fluorescence method; format: functional, organism-based; conditions: Cricetinae
How it was run: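 Chow-fed hamsters given a single gavage dose of compound or vehicle. Triton WR-1339 (100 mg/kg) or saline is given iv 5 h later, and plasma is taken 3 h after that. Plasma (final 80%) is mixed with fluorescent donor in 50 mM Tris-HCl pH 7.4, 150 mM NaCl, 2 mM EDTA. Ex/em 485/535 nm, read every 15 min for 120 min at 37 °C. Activity is the 30–90 min slope. Five animals per group.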

[17] = tested on: Hamster; assay: Increase in HDL cholesterol levels in hamster plasma by HPLC size exclusion chromatography method relative to control; format: functional; conditions: Cricetinae; how it was run: as §1
[18] = Clearance in Sprague-Dawley rat plasma at 1 mg/kg, iv or 3 mg/kg, po by LC-ESI-MS/MS analysis; format: ADME, organism-based; how it was run: as §4
[19] = tested on: Serum; assay: Drug uptake in triglyceride rich lipoprotein fraction of human serum from human donors with normal triglyceride levels (<150 mg/dL) by LC-MS/MS method; format: ADME, cell-free; how it was run: as §2
[20] = target: T2, Cytochrome P450 3A4; assay: Inhibition of CYP3A4 (unknown origin) in the presence of midozolam; format: ADME
[21] = tested on: Syrian golden hamster; assay: Increase in HDL cholesterol level in Syrian hamster plasma at 0.3 and 10 mg/kg, po dosed once daily for 2 weeks and measured 24 hrs post last dose by HPLC size exclusion chromatography method relative to control; format: functional, organism-based; conditions: Mesocricetus auratus; how it was run: as §1
[22] = tested on: Serum; assay: Drug uptake in LDL fraction of human serum from human donors with normal triglyceride levels (<150 mg/dL) by LC-MS/MS method; format: ADME, cell-free; how it was run: as §2
[23] = target: Cytochrome P450 2D6 (Homo sapiens, UniProt P10635); assay: Inhibition of CYP2D6 (unknown origin); format: ADME
Cytochrome P450 2D6, sequence (P10635 whole entry): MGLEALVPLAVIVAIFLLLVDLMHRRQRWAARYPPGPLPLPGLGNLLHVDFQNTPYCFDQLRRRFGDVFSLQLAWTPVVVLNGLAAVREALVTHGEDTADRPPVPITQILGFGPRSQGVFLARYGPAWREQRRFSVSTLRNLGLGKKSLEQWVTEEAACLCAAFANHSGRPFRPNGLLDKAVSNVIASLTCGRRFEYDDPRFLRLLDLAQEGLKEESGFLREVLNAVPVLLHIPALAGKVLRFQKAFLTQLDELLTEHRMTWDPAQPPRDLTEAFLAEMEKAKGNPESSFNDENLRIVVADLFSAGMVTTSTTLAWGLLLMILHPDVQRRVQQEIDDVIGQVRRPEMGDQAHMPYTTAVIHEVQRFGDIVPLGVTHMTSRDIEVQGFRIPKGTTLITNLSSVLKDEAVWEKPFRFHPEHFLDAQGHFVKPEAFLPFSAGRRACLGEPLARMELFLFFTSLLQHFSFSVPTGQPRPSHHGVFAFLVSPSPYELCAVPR

[24] = Drug uptake in Syrian hamster adipose tissue at 10 mg/kg, po dosed once daily for 14 days measured 24 hrs post last dose by LC-MS/MS method; format: ADME, organism-based, Mesocricetus auratus; conditions: in vivo; how it was run: as §3
[25] = Half life in Sprague-Dawley rat at 1 mg/kg, iv or 3 mg/kg, po by LC-ESI-MS/MS analysis; format: ADME, organism-based; conditions: in vivo; how it was run: as §4
[26] = tested on: Syrian golden hamster; assay: Inhibition of CETP in Syrian hamster blood at 0.3 to 10 mg/kg, po dosed once daily for 2 weeks and measured 24 hrs post last dose; format: functional, organism-based; conditions: Mesocricetus auratus
[27] = AUC (infinity) in Sprague-Dawley rat at 1 mg/kg, iv or 3 mg/kg, po by LC-ESI-MS/MS analysis; format: ADME, organism-based; conditions: in vivo; how it was run: as §4
[28] = tested on: Serum; assay: Drug uptake in HDL fraction of human serum from human donors with normal triglyceride levels (<150 mg/dL) by LC-MS/MS method; format: ADME, cell-free; how it was run: as §2
[29] = Selectivity for inhibition of CYP2C9 (unknown origin) to IC50 for inhibition of CETP in human plasma
[30] = Selectivity for inhibition of CYP2D6 (unknown origin) to IC50 for inhibition of CETP in human plasma
[31] = Volume of distribution in Sprague-Dawley rat at 1 mg/kg, iv or 3 mg/kg, po by LC-ESI-MS/MS analysis; format: ADME, organism-based; conditions: in vivo; how it was run: as §4
[32] = 1-Octanol-phosphate buffered saline partition coefficient, log D of compound at […] by tandem mass spectrometry method; format: physicochemical
[33] = Drug uptake in Syrian hamster plasma at 10 mg/kg, po dosed once daily for 14 days measured 24 hrs post last dose by LC-MS/MS method; format: ADME, organism-based, Mesocricetus auratus; conditions: in vivo; how it was run: as §3
[34] = tested on: Serum; assay: Drug uptake in lipoprotein deficient serum fraction of human serum from human donors with triglyceride levels ( 300-500 and >750 mg/dL) by LC-MS/MS method; format: ADME, cell-free; how it was run: as §2
[35] = tested on: Plasma; assay: Protein binding in human plasma using [14C]-labeled compound after 3 hrs by scintillation counting based ultracentrifugation method; format: ADME, cell-free
How it was run: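 Human plasma spiked with [14C]-labelled compound at 50−10000 ng/mL, then ultracentrifuged 3 h at 37 °C at 306000g. Supernatant radioactivity is counted by scintillation. Bound fraction = (total − supernatant)/total.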

## CC[C@@H]1C[C@H](N(Cc2cc(C(F)(F)F)cc(C(F)(F)F)c2)c2ncc(-c3cnn(C)c3)cn2)C[C@H](CC)N1C(=O)O[C@H]1CC[C@H](C(=O)O)CC1
[1]
  Activity: Active
[2]
  inhibition: Active
[3]
  Drug uptake: Active
[4]
  Selectivity ratio: >170
[5]
  Drug uptake: Not Active
[6]
  Activity: Non-Toxic
[7]
  Drug uptake: Active
[8]
  Drug uptake: Active
[9]
  Drug uptake: Active
[10]
  IC50: 19 µM
[11]
  bioavailability: 43%
[12]
  IC50: > 50 µM
[13]
  Activity: Non-Toxic
[14]
  Activity: Dose-dependent effect
[15]
  Activity: Non-Toxic
[16]
  inhibition: Active
[17]
  Activity: Dose-dependent effect
[18]
  clearance: 1.5 mL/min/kg
[19]
  Drug uptake: Active
[20]
  IC50: 10.6 µM
[21]
  Activity: Dose-dependent effect
[22]
  Drug uptake: Active
[23]
  IC50: 31 µM
[24]
  Drug uptake: Not Active
[25]
  half-life: 5.8 h
[26]
  inhibition: Active
[27]
  AUC(0-inf): 27.2 µM·h
[28]
  Drug uptake: Active
[29]
  Selectivity ratio: >170
[30]
  Selectivity ratio: >170
[31]
  Vd: 0.57 L/kg
[32]
  logD: 5.2
[33]
  Drug uptake: Active
[34]
  Drug uptake: Active
[35]
  PPB: 99.4%
